From ChEMBL document CHEMBL4017489, “Design, Synthesis, and Evaluation of New Selective NM23-H2 Binders as c-MYC Transcription Inhibitors via Disruption of the NM23-H2/G-Quadruplex Interaction” (J Med Chem, 2017)
Active and inactive are the calls of the source. The calls are words filed in the database; no cut-off is given here.

Experiments:
[1] = target: T1, Nucleoside diphosphate kinase B (Homo sapiens, UniProt P22392); test: Binding affinity to NM23-H2 (unknown origin) assessed as ratio of Kd for protein interaction with biotin-labeled Pu22 c-myc G-quadruplex DNA in presence and absence of compound after 1 hr by ELISA
[2] = target: T1, Nucleoside diphosphate kinase B; test: Binding affinity to NM23-H2 in human SiHa cells assessed as disruption of protein interaction with c-myc G-quadruplex DNA by measuring decrease in c-MYC mRNA level at 2 uM after 9 hrs by RT-PCR analysis; type: cell-based
Procedure, shortened: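 SiHa cells treated at 0, 0.5, 1.0, 2.0 μM for 9 h; TRIzol RNA, 1.5 μg reverse-transcribed with oligo(dT); semiquantitative PCR, 30 cycles, 58 °C annealing; bands normalized to β-actin, untreated 100%; three repeats.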

[3] = Binding affinity to biotin-labeled 18-mer duplex DNA hairpin (unknown origin) at 40 uM after 30 mins by SPR analysis
[4] = Binding affinity to Htg21 telomeric G-quadruplex DNA (unknown origin) at 40 uM after 30 mins by SPR analysis
[5] = target: T1, Nucleoside diphosphate kinase B; test: Binding affinity to NM23-H2 in human SiHa cells assessed as disruption of protein interaction with c-myc G-quadruplex DNA by measuring decrease in c-MYC protein expresson at 2 uM after 48 hrs by Western blot analysis; type: cell-based
Procedure, shortened: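 SiHa cells treated 48 h; lysates (30 μg) on 10% SDS-PAGE, nitrocellulose, anti-c-MYC overnight at 4 °C, HRP secondary, chemiluminescence; β-actin internal control; three repeats.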

[6] = target: T1, Nucleoside diphosphate kinase B; test: Binding affinity to NM23-H2 (unknown origin) by SPR analysis
[7] = target: T1, Nucleoside diphosphate kinase B; test: Binding affinity to N-terminal NT-647-NHS labeled NM23-H2 (unknown origin) after 30 mins by MST analysis
Procedure, shortened: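 NM23-H2 N-terminally labeled with RED-NHS dye (20 μM protein, 30 min dark, RT), free dye removed; 200 nM labeled protein with compound from 500 μM, 16 twofold steps, 30 min RT in 50 mM Tris-HCl pH 7.4, 150 mM NaCl, 10 mM MgCl2, 0.05% Tween-20; KD at half-plateau.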

[8] = Binding affinity to biotin-labeled Pu22 c-myc G-quadruplex DNA (unknown origin) by SPR analysis
SiHa [9] = test: Antiproliferative activity against human SiHa cells after 48 hrs by MTT assay; type: functional, cell-based
SiHa [10] = test: Antitumor activity against human SiHa cells xenografted in BALB/C nude mouse assessed as tumor growth inhibition at 1 mg/kg, ip administered daily after 3 weeks relative to control; type: functional; conditions: 504 h, read-out: TGI
SiHa [11] = test: Antitumor activity against human SiHa cells xenografted in BALB/C nude mouse assessed as tumor weight at 1 mg/kg, ip administered daily after 3 weeks (reference value: 511.6 mg); type: functional
Mus musculus = test: Toxicity in BALB/C nude mouse xenografted with human SiHa cells assessed as change in body weight at 1 mg/kg, ip administered daily after 3 weeks; type: organism-based; conditions: in vivo, 504 h
Procedure, shortened: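 SiHa cells implanted in the right armpit of BALB/c nu/nu mice. At approximately 50 mm3, mice randomized (n = 8/group) to vehicle, compound 2.5 or 5.0 mg/kg, or doxorubicin 1.0 mg/kg, given ip daily for 3 weeks. Body weight and signs of pain, distress or discomfort monitored; tumors excised and weighed. Data given as mean ± SEM, t test against vehicle.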

[12] = target: T1, Nucleoside diphosphate kinase B; test: Binding affinity to NM23-H2 (unknown origin) up to 40 uM by SPR analysis

T1 sequence (P22392 whole entry): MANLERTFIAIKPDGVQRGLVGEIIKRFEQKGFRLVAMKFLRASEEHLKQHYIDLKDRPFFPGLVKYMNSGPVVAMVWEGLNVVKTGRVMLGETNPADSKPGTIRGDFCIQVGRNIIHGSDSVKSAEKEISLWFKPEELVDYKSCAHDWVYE

Ratio [1]	Activity [2]	Activity [3]	Activity [4]	Activity [5]	Kd [6]	Kd [7]	Kd [8]	Activity [12]	SMILES	IC50 (SiHa [9])	inhibition in vivo at 1 mg/kg (SiHa [10])	Activity (SiHa [11])	Activity (Mus musculus)
2.3	Active	inactive	inactive	Active	10.4 µM	24.6 µM	–	–	O=C(CCN1CCCC1)Nc1ccc(/C=C2\CCCn3c2nc2cc(NC(=O)CCN4CCCC4)ccc2c3=O)cc1	–	–	–	–
–	–	–	–	–	7.6 µM	–	3.8 µM	–	CCN(CC)CCCNC(=O)c1ccc(/C=C2\CCn3c2nc2cc(NCCN4CCCC4)c(F)cc2c3=O)cc1	–	–	–	–
–	–	inactive	inactive	–	10.1 µM	18.9 µM	35.8 µM	–	CC(=O)Oc1ccc(/C=C2\CCn3c2nc2cc(NCCCN(C)C)c(F)cc2c3=O)cc1	–	–	–	–
–	Active	inactive	inactive	Active	19.8 µM	18 µM	2.7 µM	–	O=C(NCCCN1CCCC1)c1ccc(/C=C2\CCn3c2nc2cc(NCCN4CCCC4)c(F)cc2c3=O)cc1	16.4 µM	–	–	–
> 3	–	inactive	inactive	–	9.6 µM	15.4 µM	–	–	CC(C)Oc1ccc(/C=C2\CCn3c2nc2cc(NCCCN(C)C)c(F)cc2c3=O)cc1	–	–	–	–
> 3	–	inactive	inactive	–	8.5 µM	10.8 µM	–	–	CN(C)CCCNc1cc2nc3n(c(=O)c2cc1F)CC/C3=C\c1ccc(/C=C/c2ccccn2)cc1	–	–	–	–
2.1 to 2.6	–	inactive	inactive	–	16.8 µM	18.4 µM	–	–	COc1cc(/C=C2\CCn3c2nc2cc(NCCCN(C)C)c(F)cc2c3=O)cc(OC)c1OC	–	–	–	–
> 3	–	inactive	inactive	–	12.2 µM	7.6 µM	–	–	O=c1c2cc(F)c(NCCN3CCCCC3)cc2nc2n1CC/C2=C\c1ccc(OCc2ccccc2)cc1O	–	–	–	–
> 3	–	inactive	inactive	–	4.6 µM	3.4 µM	–	–	CCN(CC)CCCNc1cc2nc3n(c(=O)c2cc1F)CC/C3=C\c1ccc(OCc2ccccc2)cc1O	–	–	–	–
–	–	–	–	–	–	–	–	–	COc1cccc2c1C(=O)c1c(O)c3c(c(O)c1C2=O)C[C@@](O)(C(=O)CO)C[C@@H]3O[C@H]1C[C@H](N)[C@H](O)[C@H](C)O1 [DOXORUBICIN]	–	67.6%	165.9 mg	Toxic
> 3	–	inactive	inactive	–	14.6 µM	20.6 µM	–	–	CCN(CC)CCCNc1cc2nc3n(c(=O)c2cc1F)CC/C3=C\c1ccc(OCc2ccccc2)cc1	–	–	–	–
2.1 to 2.6	–	inactive	inactive	–	–	48.5 µM	–	inactive	CCN(CC)CCCNc1cc2nc3n(c(=O)c2cc1F)CC/C3=C\c1ccc(N(CC)CC)cc1	–	–	–	–
